Measured values: ChEMBL document CHEMBL1141207, “Novel cell-penetrating alpha-keto-amide calpain inhibitors as potential treatment for muscular dystrophy” (Bioorg Med Chem Lett, 2005)
pIC50: −log10 of the molar value.

What was measured:
[1] = Inhibition of calpain I in C2C12 myoblasts loaded with Suc-Leu-Tyr-AMC; assay type: functional, Mus musculus
Method in brief: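 Cultured C2C12 myoblasts loaded with fluorogenic Suc-Leu-Tyr-AMC before the experiment; cellular calpain activated with Ca2+-ionophore Br-A-23187, then substrate hydrolysis by cellular calpain measured by fluorescence; IC50 values are means of triplicates.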

[2] = target: T1, Calpain-1 catalytic subunit (Sus scrofa, UniProt P35750); assay: Inhibitory activity against porcine calpain I using Suc-Leu-Tyr-AMC fluorogenic substrate
T1 sequence (P35750 whole entry): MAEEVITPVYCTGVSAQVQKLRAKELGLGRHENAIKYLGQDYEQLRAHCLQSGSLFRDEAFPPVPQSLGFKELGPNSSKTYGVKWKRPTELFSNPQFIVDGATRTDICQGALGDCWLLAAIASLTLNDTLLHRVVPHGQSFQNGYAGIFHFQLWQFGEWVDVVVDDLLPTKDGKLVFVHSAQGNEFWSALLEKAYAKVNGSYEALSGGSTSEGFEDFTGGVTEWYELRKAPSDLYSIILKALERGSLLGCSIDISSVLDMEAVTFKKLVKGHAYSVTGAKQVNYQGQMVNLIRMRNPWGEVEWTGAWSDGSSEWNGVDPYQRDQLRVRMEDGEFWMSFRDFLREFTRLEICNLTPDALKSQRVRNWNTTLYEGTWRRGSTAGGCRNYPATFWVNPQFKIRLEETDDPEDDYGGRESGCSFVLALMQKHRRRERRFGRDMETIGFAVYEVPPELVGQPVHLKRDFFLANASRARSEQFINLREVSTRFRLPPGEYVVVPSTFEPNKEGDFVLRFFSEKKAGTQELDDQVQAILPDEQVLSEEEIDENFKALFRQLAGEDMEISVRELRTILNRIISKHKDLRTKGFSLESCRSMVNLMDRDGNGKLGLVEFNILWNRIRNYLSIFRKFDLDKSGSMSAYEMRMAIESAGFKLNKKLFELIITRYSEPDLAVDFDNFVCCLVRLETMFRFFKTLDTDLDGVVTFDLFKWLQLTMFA
Method in brief: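 Purified porcine calpain I, cell-free; hydrolysis of fluorogenic Suc-Leu-Tyr-AMC followed as fluorescence increase over 30 min (ex 360 nm, em 440 nm); IC50 values are means of triplicates.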

Compound | pIC50 [1] | pIC50 [2]
CCCCc1ccc(C(=O)N[C@H](C(=O)N[C@@H](Cc2ccc(Cl)cc2)C(=O)C(=O)NCC)C(C)C)cc1 | 4.60 | 6.82
CCNC(=O)C(=O)[C@H](Cc1ccc(Cl)c(Cl)c1)NC(=O)[C@@H](NC(=O)CCCCC1CCSS1)C(C)C (some centres not stated) | 5.00 | 7.10
CCCCCCCCCCCC(=O)N[C@H](C(=O)N[C@@H](Cc1ccc(Cl)cc1)C(=O)C(=O)NCC)C(C)C | – | < 6.00
CC(C)C[C@H](NC(=O)CCCCC1CCSS1)C(=O)NC(Cc1ccc(Br)cc1)C(=O)C(=O)O (some centres not stated) | 5.30 | 7.30
CCNC(=O)C(=O)[C@H](Cc1cccs1)NC(=O)[C@@H](NC(=O)CCCCC1CCSS1)C(C)C (some centres not stated) | 5.22 | 7.00
CCNC(=O)C(=O)[C@H](Cc1ccc(Cl)cc1)NC(=O)[C@H](CC(C)(C)C)NC(=O)CCCCC1CCSS1 (some centres not stated) | 5.46 | 7.00
CCNC(=O)C(=O)[C@H](Cc1ccc(F)c(F)c1)NC(=O)[C@@H](NC(=O)CCCCC1CCSS1)C(C)C (some centres not stated) | 6.15 | 7.00
CCNC(=O)C(=O)[C@H](Cc1ccc(Cl)cc1)NC(=O)[C@@H](NC(=O)CCCCC1CCSS1)C(C)(C)C (some centres not stated) | – | < 6.00
CCNC(=O)C(=O)[C@H](Cc1ccc(O)cc1)NC(=O)[C@@H](NC(=O)CCCCC1CCSS1)C(C)C (some centres not stated) | 5.60 | 6.82
CCNC(=O)C(=O)[C@H](Cc1ccc(C(F)(F)F)cc1)NC(=O)[C@@H](NC(=O)CCCCC1CCSS1)C(C)C (some centres not stated) | 5.96 | 6.70
CCNC(=O)C(=O)[C@H](Cc1ccc(F)cc1)NC(=O)[C@@H](NC(=O)CCCCC1CCSS1)C(C)C (some centres not stated) | 5.60 | 7.00
CCNC(=O)C(=O)[C@H](Cc1ccc(Cl)cc1Cl)NC(=O)[C@@H](NC(=O)CCCCC1CCSS1)C(C)C (some centres not stated) | 4.40 | 7.00
CCNC(=O)C(=O)[C@@H](Cc1ccc(Br)cc1)NC(=O)[C@H](CC(C)C)NC(=O)CCCCC1CCSS1 (some centres not stated) | 6.40 | 7.41
CCNC(=O)C(=O)[C@H](Cc1ccc(Cl)cc1)NC(=O)[C@@H](NC(=O)CCCCC1CCCS1)C(C)C (some centres not stated) | 6.40 | 7.00
CCNC(=O)C(=O)[C@H](Cc1ccc(Br)cc1)NC(=O)[C@@H](NC(=O)CCCCC1CCSS1)C1CCCCC1 (some centres not stated) | – | < 6.00
CCNC(=O)C(=O)[C@H](Cc1ccc(C#N)cc1)NC(=O)[C@@H](NC(=O)CCCCC1CCSS1)C(C)C (some centres not stated) | 5.30 | 6.92
CCNC(=O)C(=O)[C@H](Cc1ccc(OC)cc1)NC(=O)[C@@H](NC(=O)CCCCC1CCSS1)C(C)C (some centres not stated) | 6.66 | 6.92
CCNC(=O)C(=O)[C@H](Cc1cccc(C(F)(F)F)c1)NC(=O)[C@@H](NC(=O)CCCCC1CCSS1)C(C)C (some centres not stated) | 4.82 | 7.00
CCNC(=O)C(=O)[C@H](Cc1ccc(Cl)cc1)NC(=O)[C@@H](NC(=O)CNC(=O)CCCCC1CCSS1)C(C)C (some centres not stated) | 6.00 | 7.52
CCNC(=O)C(=O)[C@H](Cc1ccc(C)cc1)NC(=O)[C@@H](NC(=O)CCCCC1CCSS1)C(C)C (some centres not stated) | 6.46 | 7.15
CCNC(=O)C(=O)[C@H](Cc1ccc(C(C)(C)C)cc1)NC(=O)[C@@H](NC(=O)CCCCC1CCSS1)C(C)C (some centres not stated) | 5.74 | 6.40
CC(C)C[C@H](NC(=O)CCCCC1CCSS1)C(=O)NC(Cc1ccc(Br)cc1)C(=O)C(=O)NCCc1ccccn1 (some centres not stated) | 6.10 | 6.64

Compound | pIC50 [1] | pIC50 [2]
CC(C)C[C@H](NC(=O)CCCCC1CCSS1)C(=O)NC(Cc1ccc(Br)cc1)C(=O)C(=O)N1CCOCC1 (some centres not stated) | – | < 6.00
CCOC(=O)C(=O)C(Cc1ccc(Br)cc1)NC(=O)[C@H](CC(C)C)NC(=O)CCCCC1CCSS1 (some centres not stated) | 5.35 | < 5.00
CCNC(=O)C(=O)[C@H](Cc1ccc(Cl)cc1)NC(=O)[C@@H](NC(=O)CCCC1CCCS1)C(C)C (some centres not stated) | 5.70 | 6.92
CCNC(=O)C(=O)[C@H](CC(C)C)NC(=O)[C@@H](NC(=O)CCCCC1CCSS1)C(C)C (some centres not stated) | 6.60 | 6.30
CCNC(=O)C(=O)[C@H](Cc1ccc(Cl)cc1)NC(=O)[C@@H](NC(=O)CCC1CCCS1)C(C)C (some centres not stated) | 5.49 | 7.00
CCNC(=O)C(=O)[C@H](Cc1ccc(Br)cc1)NC(=O)[C@H](CC(C)C)NC(=O)CCCCC1CCSS1 (some centres not stated) | 6.40 | 7.62
CCNC(=O)C(=O)[C@H](Cc1ccc(Cl)cc1)NC(=O)[C@@H](NC(=O)CCCCc1ccccc1)C(C)C | 5.82 | 7.22
CCNC(=O)C(=O)[C@@H](NC(=O)[C@@H](NC(=O)CCCCC1CCSS1)C(C)C)c1ccccc1 (some centres not stated) | 5.70 | 6.40
CC(C)C[C@H](NC(=O)CCCCC1CCSS1)C(=O)NC(Cc1ccc(Br)cc1)C(=O)C(N)=O (some centres not stated) | 6.60 | 7.70
CCNC(=O)C(=O)[C@H](Cc1ccc(Cl)cc1)NC(=O)[C@@H](NC(=O)CCNC(=O)CCCCC1CCSS1)C(C)C (some centres not stated) | 4.52 | 7.40
CC(C)C[C@H](NC(=O)CCCCC1CCSS1)C(=O)NC(Cc1ccc(Br)cc1)C(=O)C(=O)NC(C)(C)C (some centres not stated) | – | < 6.00
CCNC(=O)C(=O)[C@H](Cc1ccc(Cl)cc1)NC(=O)[C@@H](NC(=O)CCCCNC(=O)CCCCC1CCSS1)C(C)C (some centres not stated) | 4.70 | 7.00
CC(C)C[C@H](NC(=O)CCCCC1CCSS1)C(=O)NC(Cc1ccc(Br)cc1)C(=O)C(=O)NCCCN1CCOCC1 (some centres not stated) | 6.00 | 6.92
CCNC(=O)C(=O)[C@H](Cc1ccc(Cl)cc1)NC(=O)[C@@H](NC(=O)CCCCC1CCS[S+]1[O-])C(C)C (some centres not stated) | 5.22 | 7.10
CCNC(=O)C(=O)[C@H](Cc1ccc(Cl)cc1)NC(=O)[C@@H](NC(=O)CCCC[C@@H]1SC[C@@H]2NC(=O)N[C@@H]21)C(C)C | 5.30 | 7.00
CCNC(=O)C(=O)[C@H](Cc1ccccc1)NC(=O)[C@@H](NC(=O)CCCCC1CCSS1)C(C)C (some centres not stated) | 5.46 | 7.10
CCNC(=O)C(=O)[C@H](Cc1ccc(Br)cc1)NC(=O)[C@@H](NC(=O)CCCCC1CCSS1)C(C)CC (some centres not stated) | 5.05 | 6.74
CC(C)C[C@H](NC(=O)CCCCC1CCSS1)C(=O)NC(Cc1ccc(Br)cc1)C(=O)C(=O)NC1CCCCC1 (some centres not stated) | 6.55 | 7.15
CCNC(=O)C(=O)[C@H](CCc1ccccc1)NC(=O)[C@@H](NC(=O)CCCCC1CCSS1)C(C)C (some centres not stated) | < 5.00 | < 6.00
CCNC(=O)C(=O)[C@H](CC1CCCCC1)NC(=O)[C@@H](NC(=O)CCCCC1CCSS1)C(C)C (some centres not stated) | 5.52 | 6.60
CCNC(=O)C(=O)[C@H](Cc1ccc(Cl)cc1)NC(=O)[C@@H](NC(=O)OCc1ccccc1)C(C)C | 4.82 | 7.05
CCNC(=O)C(=O)[C@@H](NC(=O)[C@@H](NC(=O)CCCCC1CCSS1)C(C)C)C(c1ccccc1)c1ccccc1 (some centres not stated) | – | < 6.00
